Legend:
[1] = tested on: Rattus norvegicus; test: Antiarthritic activity in complete Freund's adjuvant-induced rat arthritis model assessed as reduction of paw volume in injected paw at 50 mg/kg, sc qd for 28 days; format: functional; settings: 672 h, route subcutaneous
In short: (§1)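 Rat adjuvant-induced polyarthritis. Compounds were dissolved or suspended in sterile saline, sonicated as needed, brought to pH 7.0 with NaOH, and kept as frozen aliquots, fresh each dosing day. Dosing was sc once daily for 28 days, by body weight. The arthritic control group got vehicle sc. Injected and noninjected hindpaw volumes were measured on day 28 by mercury displacement plethysmography and expressed as % inhibition.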

[2] = tested on: Rattus norvegicus; test: Antiarthritic activity in complete Freund's adjuvant-induced rat arthritis model assessed as reduction of paw volume in injected paw at 30 mg/kg, sc qd for 28 days; format: functional; settings: 672 h, route subcutaneous; in short: as §1
[3] = tested on: Rattus norvegicus; test: Antiarthritic activity in complete Freund's adjuvant-induced rat arthritis model assessed as reduction of paw volume in injected paw at 20 mg/kg, sc qd for 28 days; format: functional; settings: 672 h, route subcutaneous; in short: as §1
[4] = tested on: Rattus norvegicus; test: Antiarthritic activity in complete Freund's adjuvant-induced rat arthritis model assessed as reduction of paw volume in injected paw at 10 mg/kg, sc qd for 28 days; format: functional; settings: 672 h, route subcutaneous; in short: as §1
[5] = tested on: Rattus norvegicus; test: Antiarthritic activity in complete Freund's adjuvant-induced rat arthritis model assessed as reduction of paw volume in non-injected paw at 50 mg/kg, sc qd for 28 days; format: functional; settings: 672 h, route subcutaneous; in short: as §1
[6] = tested on: Rattus norvegicus; test: Antiarthritic activity in complete Freund's adjuvant-induced rat arthritis model assessed as reduction of paw volume in non-injected paw at 30 mg/kg, sc qd for 28 days; format: functional; settings: 672 h, route subcutaneous; in short: as §1
[7] = tested on: Rattus norvegicus; test: Antiarthritic activity in complete Freund's adjuvant-induced rat arthritis model assessed as reduction of paw volume in non-injected paw at 20 mg/kg, sc qd for 28 days; format: functional; settings: 672 h, route subcutaneous; in short: as §1
[8] = tested on: Rattus norvegicus; test: Antiarthritic activity in complete Freund's adjuvant-induced rat arthritis model assessed as reduction of paw volume in non-injected paw at 10 mg/kg, sc qd for 28 days; format: functional; settings: 672 h, route subcutaneous; in short: as §1
[9] = tested on: Mus musculus; test: Antiinflammatory activity in methylated bovine serum albumin sensitized delayed-type hypersensitivity granuloma mouse model assessed as reduction of granuloma dry weight at 100 mg/kg, sc qd for 9 days; format: functional; settings: 216 h, route subcutaneous
In short: (§2)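 Groups of 10 female mice (25 g) were sensitized sc over the inguinal lymph node with mBSA emulsion in saline, Freund's incomplete adjuvant and dextran. Three weeks later, two 6-mm hydroxyapatite discs soaked in mBSA (30 mg/mL saline) were implanted sc in the dorsum. Compounds at pH 7.4 were given sc into the scruff at 0.1 mL/10 g, daily from implantation to day 9. Granuloma wet and dry weights were recorded as % inhibition.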

[10] = tested on: Mus musculus; test: Antiinflammatory activity in methylated bovine serum albumin sensitized delayed-type hypersensitivity granuloma mouse model assessed as reduction of granuloma dry weight at 60 mg/kg, sc qd for 9 days; format: functional; settings: 216 h, route subcutaneous; in short: as §2
[11] = tested on: Mus musculus; test: Antiinflammatory activity in methylated bovine serum albumin sensitized delayed-type hypersensitivity granuloma mouse model assessed as reduction of granuloma dry weight at 25 mg/kg, sc qd for 9 days; format: functional; settings: 216 h, route subcutaneous; in short: as §2
[12] = tested on: Mus musculus; test: Antiinflammatory activity in methylated bovine serum albumin sensitized delayed-type hypersensitivity granuloma mouse model assessed as reduction of granuloma wet weight at 100 mg/kg, sc qd for 9 days; format: functional; settings: 216 h, route subcutaneous; in short: as §2
[13] = tested on: Mus musculus; test: Antiinflammatory activity in methylated bovine serum albumin sensitized delayed-type hypersensitivity granuloma mouse model assessed as reduction of granuloma wet weight at 60 mg/kg, sc qd for 9 days; format: functional; settings: 216 h, route subcutaneous; in short: as §2
[14] = tested on: Mus musculus; test: Antiinflammatory activity in methylated bovine serum albumin sensitized delayed-type hypersensitivity granuloma mouse model assessed as reduction of granuloma wet weight at 25 mg/kg, sc qd for 9 days; format: functional; settings: 216 h, route subcutaneous; in short: as §2
[15] = tested on: Mus musculus; test: Toxicity in albino mouse assessed as mortality at 500 to 1000 mg/kg, […] after 24 hrs; format: organism-based; set-up: dose 500-1000 mg/kg; settings: in vivo
In short: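 Albino mice (20-25 g) were split into 6 groups of 8. Compounds were given at 500, 750 and 1000 mg/kg; controls received buffer only. Toxic symptoms, mortality and postmortem findings were recorded 24 h after administration. LD50 was calculated by the Dm − Σ(z×d)/n formula.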

[16] = tested on: Mus musculus; test: Toxicity in albino mouse assessed as toxic symptoms at 500 to 1000 mg/kg, ip after 24 hrs; settings: in vivo
[17] = tested on: MCF7; test: Cytotoxicity against human MCF7 cells after 48 hrs by SRB assay; format: functional, cell-based; settings: MCF7, 48 h
In short: (§3)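 Cells were seeded at 10^4 per well and allowed to attach for 24 h. They were then exposed to four compound concentrations (5, 12.5, 25, 50), each in triplicate wells, for 48 h at 37 °C in 5% CO2. Cells were fixed and stained with sulforhodamine B, washed with acetic acid, and bound dye was recovered in Tris-EDTA pH 7.4 and read on a plate reader. IC50 was taken from survival curves using the triplicate means.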

[18] = tested on: HeLa; test: Cytotoxicity against human HeLa cells after 48 hrs by SRB assay; format: functional, cell-based; in short: as §3
[19] = tested on: HepG2; test: Cytotoxicity against human HepG2 cells after 48 hrs by SRB assay; format: functional, cell-based; settings: HepG2, 48 h; in short: as §3
[20] = tested on: HCT-116; test: Cytotoxicity against human HCT116 cells after 48 hrs by SRB assay; format: functional, cell-based; settings: HCT-116, 48 h; in short: as §3
[21] = tested on: Rattus norvegicus; test: Antiarthritic activity in complete Freund's adjuvant-induced rat arthritis model assessed as reduction of paw volume in injected paw at 100 mg/kg, sc qd for 28 days; format: functional; settings: 672 h, route subcutaneous; in short: as §1
[22] = tested on: Rattus norvegicus; test: Antiarthritic activity in complete Freund's adjuvant-induced rat arthritis model assessed as reduction of paw volume in non-injected paw at 100 mg/kg, sc qd for 28 days; format: functional; settings: 672 h, route subcutaneous; in short: as §1
[23] = tested on: Mus musculus; test: Antiinflammatory activity in methylated bovine serum albumin sensitized delayed-type hypersensitivity granuloma mouse model assessed as reduction of granuloma dry weight at 50 mg/kg, sc qd for 9 days; format: functional; settings: 216 h, route subcutaneous; in short: as §2
[24] = tested on: Mus musculus; test: Antiinflammatory activity in methylated bovine serum albumin sensitized delayed-type hypersensitivity granuloma mouse model assessed as reduction of granuloma wet weight at 50 mg/kg, sc qd for 9 days; format: functional; settings: 216 h, route subcutaneous; in short: as §2

Structure (SMILES) | inhibition in vivo at 50 mg/kg [1] | inhibition in vivo at 30 mg/kg [2] | inhibition in vivo at 20 mg/kg [3] | inhibition in vivo at 10 mg/kg [4] | inhibition in vivo at 50 mg/kg [5] | inhibition in vivo at 30 mg/kg [6] | inhibition in vivo at 20 mg/kg [7] | inhibition in vivo at 10 mg/kg [8] | inhibition in vivo at 100 mg/kg [9] | inhibition in vivo at 60 mg/kg [10] | inhibition in vivo at 25 mg/kg [11] | inhibition in vivo at 100 mg/kg [12] | inhibition in vivo at 60 mg/kg [13] | inhibition in vivo at 25 mg/kg [14] | also measured
CCOP(=O)(OCC)C1=C(S)c2ccccc2N(C)P1(=O)OCC (centres undefined) | 37% | 35% | 27% | 18% | 76% | 73% | 60% | 66% | 55% | 53% | 50% | 50% | 48% | 33% | Activity [15]: Non-toxic; Activity [16]: Non-toxic
CCOP(=O)(OCC)C1(P(=O)(OCC)OCC)Nc2ccccc2C1=S | 15% | 11% | 7% | 5% | 64% | 58% | 60% | 48% | 46% | 42% | 30% | 44% | 31% | 24% | 
CCOP(=O)(OCC)C1(P(=O)(OCC)OCC)C(=S)c2ccccc2N1C | 30% | 32% | 23% | 15% | 68% | 70% | 55% | 45% | 48% | 45% | 36% | 38% | 45% | 33% | IC50 [17]: 16.5 µM; IC50 [18]: 15.2 µM; IC50 [19]: 14.7 µM; IC50 [20]: 8.27 µM; Activity [15]: Non-toxic; Activity [16]: Non-toxic
CCOP1(=O)Nc2ccccc2C(S)=C1P(=O)(OCC)OCC (centres undefined) | 25% | 14% | 10% | < 5% | 75% | 68% | 56% | 66% | 50% | 42% | 38% | 51% | 44% | 33% | 
CN1c2ccccc2C(=S)C1(P(=O)(O)O)P(=O)(O)O | < 5% |  |  |  | 18% |  |  |  | 32% |  |  | 25% |  |  | inhibition in vivo at 100 mg/kg [21]: 13%; inhibition in vivo at 100 mg/kg [22]: 27%; inhibition in vivo at 50 mg/kg [23]: 16%; inhibition in vivo at 50 mg/kg [24]: 15%
CCOP(=O)(OCC)C1(P(=O)(OCC)OCC)C(=S)c2ccccc2N=C1c1ccccc1 | 28% | 30% | 12% | < 5% | 70% | 68% | 60% | 40% | 48% | 32% | 22% | 43% | 35% | 13% | IC50 [17]: 15.6 µM; IC50 [18]: 27.1 µM; IC50 [19]: 20.4 µM; IC50 [20]: 22.8 µM
CCOP(=O)(OCC)C1(P(=O)(OCC)OCC)C(=S)c2ccccc2N=C1C | 20% | 18% | 23% | < 5% | 66% | 72% | 61% | 38% | 44% | 37% | 24% | 40% | 30% | 20% | 

Reference: ChEMBL document CHEMBL2010692, “Inhibitory effect of novel S,N-bisphosphonates on some carcinoma cell lines, osteoarthritis, and chronic inflammation” (Eur J Med Chem, 2012)
